Hits are enriched below; roughly 1.2% of the tested compounds scored in any of these assays.
CAL PDZ FP-1: inhibitors of human CAL PDZ peptide binding; Q9HD26; purified CAL PDZ, TMR-peptide fluorescence polarization, 1 h; inhibition, % at 24.9 µM; 300,000 compounds, 0.92% hits;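 active means mean inhibition of at least 30% with at least half of replicates also reaching 30%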
ARNT-TACC3 inh: ARNT/TACC3 interaction disruption; Q9Y6A5; AlphaScreen His-ARNT PAS-B/GST-TACC3 binding, luminescence; TACC3 fragment carries E629A point mutation; inhibition, % at 9.99 µM; 390,000 compounds, 0.66% hits; AID 623870;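 active means mean inhibition of replicates at least 50% and at least half of replicates each reaching 50%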
CAL PDZ FP-2: human CAL PDZ-peptide interaction inhibition; purified CAL PDZ, TMR-peptide fluorescence polarization, 1 h; 330,000 compounds, 0.02% hits; Q9HD26; inhibition, % at 20 µM;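 active means highest replicate inhibition of at least 40%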
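System: tagged CAL PDZ domain. Schedule: 1 h room-temperature incubation prior to read. Signal: fluorescence polarization (mP). Measure: percent inhibition from loss of millipolarization.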
Of the large screens only hits and unclear results are named; the others gave an inactive call; ! = not confirmed by another sample.

O=C(OCC(=O)N1CCOCC1)c1ccc[nH]c1=O	CAL PDZ FP-2 125
Cc1ccc(S(=O)(=O)Nc2cccc(-n3cnnn3)c2)cc1	CAL PDZ FP-1 53
CO[C@H]1CN(C)C(=O)c2cc(NS(=O)(=O)c3ccccc3F)ccc2OC[C@@H](C)NC[C@H]1C	none (no result: CAL PDZ FP-1, CAL PDZ FP-2)
NC(=O)c1c(NC(=O)c2ccccc2F)sc2c1CCCC2	CAL PDZ FP-1 77
COc1ccc(C#Cc2ccc3c(c2)[C@@H]2[C@@H](CCN2C(=O)NC(C)C)[C@@H](CO)N3C)cc1	none (no result: CAL PDZ FP-1, CAL PDZ FP-2)
Cc1cc(N)n(-c2ccc(S(N)(=O)=O)cc2[N+](=O)[O-])n1	CAL PDZ FP-1 76.1
O=C(Nc1ccc(F)cc1)C1CCCN1S(=O)(=O)c1cccc2nsnc12 (stereo not drawn)	CAL PDZ FP-1 128
Cc1ccc(S(=O)(=O)N(C)C[C@H]2Oc3ccc(NC(=O)CCN4CCOCC4)cc3CC(=O)N([C@@H](C)CO)C[C@H]2C)cc1	none (no result: CAL PDZ FP-1, CAL PDZ FP-2)
COCC(=O)NC[C@H]1[C@H](c2ccccc2)[C@@H](CO)N1C(C)=O	none (no result: CAL PDZ FP-1, CAL PDZ FP-2)
O=C(Cc1ccccn1)NCC[C@@H]1CC[C@H](NC(=O)CN2CCOCC2)[C@H](CO)O1	none (no result: CAL PDZ FP-1, CAL PDZ FP-2)
Cc1[nH]c(=O)[nH]c(=O)c1/C=N/NC(=O)CCNC(=O)OC(C)(C)C	none
Cc1ccc(/C=C/C(=O)Nc2nn[nH]n2)o1	ARNT-TACC3 inh 61
CN(C)C(=O)c1ccc(-c2ccc3c(c2)[C@@H]2[C@@H](CCN2C(=O)C2CCC2)[C@H](CO)N3C)cc1	none (no result: CAL PDZ FP-1, CAL PDZ FP-2)
CCOc1ccc(CN(C)C(C)C(=O)NCc2ccccc2)cc1 (stereo not drawn)	none
CCN(CCn1cccn1)C(=O)c1ccc(OC2CCN(C(=O)COC)CC2)cc1	none
c1ccc(Nc2ccccn2)cc1	none
CCCN1C[C@@H](C)[C@@H](OC)CN(C)C(=O)c2cc(NC(=O)NC3CCCCC3)ccc2OC[C@@H]1C	none (no result: CAL PDZ FP-1, CAL PDZ FP-2)
OC1(c2ccc3ccccc3c2)CCN(Cc2ccccc2)C1 (stereo not drawn)	CAL PDZ FP-1 38.2
O=C(c1cc(COc2c(F)cccc2F)on1)N(Cc1ccccc1)CC1CC1	CAL PDZ FP-1 64
O=C(CCN1CCCCC1)N[C@@H]1CC[C@@H](CCNC(=O)c2cc(Cl)cc(Cl)c2)O[C@@H]1CO	ARNT-TACC3 inh 47 (no result: CAL PDZ FP-1, CAL PDZ FP-2)
CC(C)=CC(=O)Nc1cccc(S(=O)(=O)NC2=NCCCCC2)c1	CAL PDZ FP-1 47
O=[N+]([O-])c1cc(Cl)ccc1Nc1ccccc1	none (no result: ARNT-TACC3 inh)
c1cc2c(cc1Cn1cnnn1)OCO2	CAL PDZ FP-1 62.4
Cc1ccc(S(=O)(=O)NCC2CCC(C(=O)NCCCN3CCOCC3)CC2)cc1 (stereo not drawn)	CAL PDZ FP-1 38.9
Cc1ccc(-c2cc(-c3ccc(C)cc3O)[nH]n2)cc1	none (no result: CAL PDZ FP-2)
O=C(N[C@H]1CC[C@H](CC(=O)N2CCOCC2)O[C@@H]1CO)c1ccccn1	none (no result: CAL PDZ FP-1, CAL PDZ FP-2)
C[C@@H]1CN([C@@H](C)CO)C(=O)c2cc(-c3cccnc3)cnc2O[C@@H]1CN(C)Cc1ccc(-c2ccccc2)cc1	none (no result: CAL PDZ FP-1, CAL PDZ FP-2)
C[C@@H](NC(=O)C[C@@H]1C=C[C@@H](NC(=O)C2CC2)[C@@H](CO)O1)c1ccccc1	none (no result: CAL PDZ FP-1, CAL PDZ FP-2)
COc1cccc(N=Nc2c(N)[nH]n3c(=O)cc(-c4ccccc4)nc23)c1	CAL PDZ FP-1 63
O=C(Cn1[nH]c(=O)c2ccccc2c1=O)OCC(=O)N1CCCc2ccccc21	CAL PDZ FP-1 69
COc1ccc(C(=O)NCC(=O)N/N=C/c2cccnc2)cc1OC	none
Cc1ccc(NC(=S)Nn2cnnc2)cc1	none (no result: ARNT-TACC3 inh)
CCOC(=O)NC(=O)/C(N=Nc1cc(C)cc(C)c1)=C(\C)O	none
COCCNC(=O)C[C@H]1CC[C@@H]2[C@@H](COc3ccc(NC(=O)C4CCCC4)cc3C(=O)N2C)O1	none (no result: CAL PDZ FP-1, CAL PDZ FP-2)
CCOC(=O)C1CCN(c2nc(N)c3c(N)nc(SCC(=O)O)cc3c2C#N)CC1	ARNT-TACC3 inh 52
CC(C)NC(=O)Nc1cccc2c1O[C@@H](CN(C)S(C)(=O)=O)[C@H](C)CN([C@H](C)CO)C2=O	none (no result: CAL PDZ FP-1, CAL PDZ FP-2)
C/C=C/c1ccc2c(c1)O[C@@H](CN(C)C(=O)c1ccccn1)[C@@H](C)CN([C@@H](C)CO)S2(=O)=O	none (no result: CAL PDZ FP-1, CAL PDZ FP-2)
CCCN1[C@H](C(=O)N2CCCCC2)[C@@H](CO)[C@@H]2Cn3c(cccc3=O)[C@@H]21	none (no result: CAL PDZ FP-1, CAL PDZ FP-2)
OCC1(Cc2ccc(Cl)cc2)CCN(Cc2ccc(F)c(F)c2)CC1	CAL PDZ FP-1 66
CCOC(=O)NC(=O)/C(N=Nc1ccc(C(F)(F)F)cc1)=C(\C)O	CAL PDZ FP-1 44.5 (no result: ARNT-TACC3 inh)
COc1ccc(/C(C)=N/NC(=O)Cc2c(C)nc(C)[nH]c2=O)cc1	none
CC1(C)CC(=O)C(CC(=O)NC2CCCc3ccccc32)C(=O)C1 (stereo not drawn)	CAL PDZ FP-1 106.3
CO[C@H]1CN(C)C(=O)c2ccc(NC(=O)c3ccc4c(c3)OCO4)cc2OC[C@@H](C)N(CC2CC2)C[C@@H]1C	none (no result: CAL PDZ FP-1, CAL PDZ FP-2)
Cc1nc(N)sc1C(=O)N/N=C/c1ccco1	none
CN(C)CCCNC(=O)C[C@@H]1CC[C@@H]2[C@H](COc3ccc(NC(=O)c4ccc5c(c4)OCO5)cc3C(=O)N2C)O1	none (no result: CAL PDZ FP-1, CAL PDZ FP-2)
COc1cccc(/C=N/N2C(=O)CSC2=S)c1O	ARNT-TACC3 inh 67.0
CN(C(=O)c1ccnn1C)C1CCCN(Cc2ccccc2F)C1 (stereo not drawn)	CAL PDZ FP-1 45
CCc1ccccc1NC(=O)CNC(=O)c1cc(C2CC2)nc2c1cnn2C(C)C	none
N#CCCN(Cc1cccnc1)C(=S)NC(=O)c1ccccc1	CAL PDZ FP-1 89
O=S(=O)(NCCC(c1ccc(F)cc1)c1ccco1)c1ccccc1 (stereo not drawn)	none
C[C@H]1CCCCO[C@H](CN(C)Cc2ccc(Cl)c(Cl)c2)[C@@H](C)CN([C@@H](C)CO)C(=O)c2cc(NC(=O)NC3CCCCC3)ccc2O1	none (no result: CAL PDZ FP-1, CAL PDZ FP-2)
Cc1cc(C(=O)NNC(=O)Nc2cccc(C(F)(F)F)c2)no1	none (no result: ARNT-TACC3 inh)
O=C(Cn1[nH]c(=O)c2ccccc2c1=O)OCC(=O)N1CCc2ccccc2C1	none (no result: CAL PDZ FP-1)
C[C@H]1CN([C@@H](C)CO)C(=O)c2cc(NC(=O)CCCN(C)C)ccc2O[C@@H]1CN(C)S(=O)(=O)c1ccccc1	none (no result: CAL PDZ FP-1, CAL PDZ FP-2)
CCN1CCN(C(c2ccccc2)c2nnnn2Cc2ccccc2)CC1 (stereo not drawn)	none
COc1cccc(-c2cccc(-c3nc(C(=O)O)cc4c3[C@@H](CCO)N(S(=O)C(C)(C)C)C4)c2)c1 (stereo partly drawn)	ARNT-TACC3 inh 43 (no result: CAL PDZ FP-1, CAL PDZ FP-2)
CC(C)NC(=O)Nc1ccc2c(c1)C(=O)N([C@@H](C)CO)C[C@H](C)[C@H](CN(C)S(=O)(=O)c1cn(C)cn1)OCCCC[C@H](C)O2	none (no result: CAL PDZ FP-1, CAL PDZ FP-2)
O=C(O)CC(CNC(=O)C1CCCN1C(=O)OCc1ccccc1)c1ccccc1 (stereo not drawn)	CAL PDZ FP-1 74 (no result: CAL PDZ FP-2)
COc1ccc(/C=N/NC(=O)CNC(=O)c2ccncc2)cc1OC	CAL PDZ FP-1 55
CN(C(=O)c1cc(COc2c(F)cccc2F)on1)C1CCOC1 (stereo not drawn)	none
CCOC(=O)CCC(=O)N(CCN(C(=O)CCC(=O)OCC)c1ccccc1)c1ccccc1	none
C[C@@H]1CN([C@H](C)CO)C(=O)c2cc(NS(C)(=O)=O)ccc2O[C@H]1CN(C)S(=O)(=O)c1ccc(Cl)cc1	none (no result: CAL PDZ FP-1, CAL PDZ FP-2)
Cc1cccc(-c2ccc3c(c2)C2CC3CCN2C(=O)OCc2ccccc2)c1 (stereo not drawn)	none

Source: PubChem BioAssay (Broad Institute)
